# Source: ChEMBL document CHEMBL4513216, “Probing the Open Global Health Chemical Diversity Library for Multistage-Active Starting Points for Next-Generation Antimalarials” (ACS Infect Dis, 2020)
# Test: Toxicity liver stage against HepG2, at 10uM
# Type: cell-based
# Design: test concentration 10 uM, cell line HepG2-A16-CD81EGFP
# Conditions: human, HepG2-A16-CD81EGFP cells; read-out: INHIBITION
# Method in brief: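 Uninfected HepG2-A16-CD81EGFP cells, 3 × 10^3 per well, 1536-well, plated on prespotted compound at 10 μM final, parasite-free screening media added to match infected plates; puromycin 10 μM positive, DMSO 0.5% negative; run in parallel with 48 h PbLuc assay at 37 °C, 5% CO2; viability by CellTiter-Glo luminescence, normalized to controls.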
row,SMILES,cytotoxicity at 10 µM [%]
1,O=C(c1cccnc1Oc1ccccc1)N1CCCn2ncnc21,-13.7
2,CC(=O)N1CCC(N2CC[C@H](c3nc4cc(C)ccc4o3)C2)CC1,2.84
3,CCN(CC)C[C@H]1CN2CC[C@H]1C[C@@H]2CNC(=O)c1ccco1,-2.49
4,O=C1CO[C@H]2CN(S(=O)(=O)c3ccccc3)C[C@H]2N1Cc1ccccc1,-1.69
5,COCc1cn(C[C@H]2CC3CCN2C[C@@H]3C(=O)Nc2ccccc2)nn1 (stereo not given in full),-0.522
6,CC(C)NC(=O)C[C@@H]1CCNC[C@@H]1Cc1cc(-c2ccccn2)on1,-3.15
7,CC1=C[C@@H](CNS(C)(=O)=O)[C@H](C(C)C)C[C@H]1CC(=O)NCCN(C)C,0.559
8,COc1ccc(NC(=O)Cn2ccc3c(=O)n(C)ccc32)cc1OC,-4.34
9,CCCNC(=O)c1cn(C(C)(C)C)c2ncccc12,-0.317
10,COCCn1cnc2ccc(NC(=O)c3ccc(OC)cc3)cc2c1=O,-6.78
11,Cc1cnc(NC2CCc3c(ccc(=O)n3C)C2)nc1 (stereo not given),-149
12,CC(=O)N1CCC2(CC1)CN(C(=O)c1cccc3[nH]ccc13)C2,-121
13,Cc1nnc([C@@H]2CC[C@@H]3[C@@H](CCN3CC3CCOCC3)O2)o1,7.64
14,Cc1noc(C2CCC3(CCN(C(=O)c4ncccn4)CC3)O2)n1 (stereo not given),4.09
15,CCS(=O)(=O)N1CCC2(CC(=O)N(c3cnn(C)c3)C2)C1 (stereo not given),6.92
16,CN1CCN(Cn2nc(-c3cccs3)ccc2=O)CC1,2.63
17,CN1CCN(C(=O)Cn2ccc3c(Cl)cccc32)CC1,2.08
18,CC[C@H](C)[C@H](NC(=O)c1ccccc1-n1cnnn1)C(=O)OC,5.16
19,O=C(c1cnn2c1OCCC2)N1CCC2(CC1)OCCO2,7.91
20,Cc1nc(N2CCN(C(=O)c3ccccc3)CC2)c2c(n1)c(C)nn2C,15.7
21,Nc1nc(SCc2ccc3c(c2)OCO3)ns1,-0.681
22,CCN(CC)S(=O)(=O)c1cc2c3c(c1)c(C)cc(=O)n3CCC2,2.85

row,SMILES,cytotoxicity at 10 µM [%]
1,Cc1cc(C)nc(N2CCC(c3c(C(N)=O)sc4ccccc34)C2)n1 (stereo not given),8.78
2,O[C@H]1CN(Cc2ccnc(N3CCCC3)n2)CC[C@@]12CCCO2,3.62
3,Cc1c[nH]nc1C1CCN(C(=O)C2CCC2)CC1,5.33
4,Cc1nccc(C2CN(C(=O)c3cncnc3)C2)n1,-2.46
5,O=C(c1nsc(Cl)c1Cl)N1CCc2nc3sccc3c(=O)n2CC1,-20.4
6,CC(=O)N1CCC(Cc2nccnc2-c2c(C)n[nH]c2C)C1 (stereo not given),10.7
7,Cc1ncc2c(n1)CCN(Cc1ncc(C(C)(C)C)o1)C2,14
8,CC(CNC(=O)c1cccc(-n2cccn2)c1)Cn1ccnc1 (stereo not given),0.335
9,NC1(c2nc(-c3ccccc3)cc(=O)[nH]2)CCCC1,1.47
10,Cc1nc(CN(C)C(=O)Nc2cccc(COC(C)C)c2)no1,8.45
11,O=C(CCn1cccn1)NCCOc1ccc2c(c1)OCO2,-5.01
12,NC(=O)[C@@H]1Cc2ccccc2N1C(=O)C1CC(c2ccccc2)=NO1 (stereo not given in full),5.79
13,COc1cccc(CCC(=O)Nc2cnc3c(c2)c(C)nn3C)c1OC,1.67
14,Cc1ccc(OCCN(C)S(=O)(=O)c2cnn(C)c2)cc1,0.821
15,N#Cc1ccc(F)c(CN(CC(=O)N2CCCC2)CC2CCCO2)c1 (stereo not given),-7.06
16,N#Cc1ccc(CN2CCCN(C(=O)CCn3cncn3)CC2)cc1,-12.7
17,CN(Cc1cccc(Cl)c1)Cc1nnsc1Cl,6.78
18,CCN1CCC(CNC(=O)Nc2cccnc2OC)CC1,-0.523
19,Cc1cc(C(=O)N2CCN(S(C)(=O)=O)[C@@H](C)C2)c(F)cc1F,-1.78
20,COCCc1noc(CN2CCCC2c2noc(C3CC3)n2)n1 (stereo not given),1.33
21,CN(Cc1ccco1)C(=O)C1=NN(C)C(=O)CC1,-144
22,Cc1cc(CCCC(=O)NC2CCN(C)C2=O)c(C)s1 (stereo not given),-0.67

row,SMILES,cytotoxicity at 10 µM [%]
1,CC(C)SCc1cccc(NC2CCN(C)C2=O)c1 (stereo not given),1.26
2,Cc1ccc(S(=O)(=O)N(CC(N)=O)CC(C)C)cc1C,-14.5
3,CS(=O)(=O)N1CCC(CSc2ccccc2)C1 (stereo not given),1.58
4,COc1cc(OC)cc(C(=O)NCCCNc2ncccn2)c1,-11.1
5,CCn1nc(C(=O)N2CCCC2c2noc(C3CC3)n2)ccc1=O (stereo not given),5.65
6,CCN(CC)c1ccc(C(=O)NCC2(C(N)=O)CCOCC2)cn1,2.99
7,CSc1ncccc1C(=O)NCC(c1ccco1)N(C)C (stereo not given),2.57
8,CCC(NC(=O)CCCNC(=O)OC)c1cc(F)ccc1F (stereo not given),-2.34
9,CS(=O)(=O)CC1(CNc2c(C#N)cnc3ccc(Cl)cc23)CC1,8.62
10,CC(=O)N1CCSCC1c1ccc(C)o1 (stereo not given),-0.872
11,CCn1c(CN2CCOC(Cn3cncn3)C2)nc2cc(F)ccc21 (stereo not given),-4.84
12,N#Cc1c(F)cccc1NCCCOCC1CCOC1 (stereo not given),-2.64
13,Cc1ccc(-c2nc(CNc3ccc(C(N)=O)c(C)c3)cs2)o1,23.9
14,CCCC(NC(=O)c1cc(C)n(C2CC2)c1C)c1nnn[nH]1 (stereo not given),-10.1
15,O=C(Nc1ccnc(OC2CCOC2)c1)C1CCC1 (stereo not given),5.76
16,CN(CCC#N)C(=O)CCOc1cccc(F)c1,-2.46
17,CCc1nccn1C1CCCN(C(=O)c2cn3c(C)cccc3n2)C1 (stereo not given),-14.5
18,COc1cccc(CN2CCOC(Cn3nc(C)cc3C)C2)c1 (stereo not given),7.83
19,Cc1cccc(CN2CCc3onc(CN(C)C)c3C2)n1,-4.62
20,CN1CC2(CCN(C(=O)COc3ccc(Cl)cc3Cl)CC2)OC1=O,-3.25
21,O=C(O)CCc1cc2n(n1)CCCN(C(=O)c1ccc(F)cc1F)C2,-0.168
22,CCc1nc(C)c([C@H]2CN(C)C[C@@H]2C(=O)NCc2ccccc2OC)[nH]1,0.15

row,SMILES,cytotoxicity at 10 µM [%]
1,CCn1ccnc1CN1CCCC(N(C)CCc2ccccc2)C1 (stereo not given),2.88
2,CN1CCC(Cc2nc(-c3cnccn3)n(Cc3ccccc3)n2)CC1,1.21
3,OCc1cn(CC2CCN(C3CCSC3)CC2)nn1 (stereo not given),0.55
4,Cc1ccc(C(=O)N2CCC(n3cc(CN)nn3)CC2)cc1F,-3.54
5,O=C(c1cc(COc2ccc3c(c2)OCO3)[nH]n1)N1CCSCC1,-7.05
6,CN(CC(O)CO)C(=O)c1coc(COc2cccc(F)c2)n1 (stereo not given),-149
7,O=C1O[C@@H]2CN(Cc3cccnc3)C[C@@H]2N1CCCN1CCOCC1,-2.27
8,CCN1CC2(CCC1=O)CCN(C(=O)c1cn3cccnc3n1)CC2,-9.7
9,CCNC(=O)[C@@H]1C[C@@H](NC(=O)c2ccc(C#N)cc2)CN1CCCSC,-123
10,CN1CCN([C@@H]2CCN(Cc3ccc4cc(F)ccc4n3)C[C@H]2O)CC1,-4.1
11,CCn1nc(C)c(CCNC(=O)C2CCCN(C(=O)COC)C2)c1C (stereo not given),-0.367
12,CC(=O)N[C@@H]1CN(Cc2cccs2)C[C@H]1c1ccc(C)o1,6.54
13,COc1ccc(CCN)cc1-c1ccc(O)cc1,-3.05
14,CCCC(C)C(=O)N1CCC(c2cc(N3CCOCC3)nc(C)n2)CC1 (stereo not given),-3.35
15,COCCN1CCN(c2ncnc3nc(C)cc(C)c23)CC1,2.42
16,CCS(=O)(=O)c1ncc(CN(C)Cc2ccccc2Cl)n1CCOC,3.58
17,NCCn1cc(C(=O)N2CCNC(=O)C2c2cccc(F)c2)nn1 (stereo not given),3.62
18,Cc1ccc(-c2cc(C(=O)N(C)Cc3noc4c3CCCC4)[nH]n2)s1,-1.03
19,Cc1ccc(Oc2ncccc2CNC2Cc3ccccc3C2)cn1,-2.19
20,CC(C)CN1CC2(CCN(C(=O)c3cn4cccnc4n3)CC2)CC1=O,-6.84
21,CCS(=O)(=O)N1CCC2(CCCN(Cc3cc(OC)ccc3F)C2)C1 (stereo not given),14.4
22,CN(C)C(=O)c1cccc(CN2CCN(CC(O)C(C)(C)C)CC2)c1 (stereo not given),1.74

row,SMILES,cytotoxicity at 10 µM [%]
1,Cn1cc(Cl)cc1C(=O)N1CCN(Cc2cccs2)CC1,-8.1
2,O=C(Cc1ccc2c(c1)CCO2)N1CCN(c2ccccn2)CC1,-13.6
3,CCc1ccsc1C(=O)N1CCN(CC(C)(C)O)CC1,-13.1
4,Cn1ccnc1CN1CCCN(C(=O)COC2CCCCC2)CC1,-23.9
5,CC(C)c1nn(C)c(N(C)C)c1CNCC(O)c1cccc(F)c1 (stereo not given),-1.82
6,Cc1noc(C2CCN(C(=O)CCc3nccs3)CC2)n1,-5.43
7,COc1cc(CNCCc2cnn(C)c2)cc2c1OCCO2,-4.82
8,Cc1cnn(CC(C)NCc2csc(-c3ccsc3)n2)c1 (stereo not given),-6.79
9,CN1N=C(C(=O)NCc2ccc3c(c2)CCCN3C)CCC1=O,-0.602
10,CN1CCN(CC2CC2)C(=O)C12CCN(C(=O)CC(F)(F)F)CC2,8.75
11,Cn1cc(C(=O)N[C@@H]2CN(CC3CCOCC3)[C@@H]3CCCO[C@@H]32)cn1,6.64
12,Cc1ccc(C(=O)N2CCC3(CCN(c4ccsc4)C3=O)C2)cn1 (stereo not given),-127
13,O=C(c1ccccn1)N1CCc2ncc(Cn3cccn3)n2CC1,5.44
14,c1cnc(N2CCOC3(CCCN(c4cnccn4)C3)C2)nc1 (stereo not given),10.1
15,Cc1cccc(CN2C(=O)C[C@H]3[C@@H]2CCN3CC2CC2)n1,6.59
16,Cc1ccc(CN2CCC3(CC2)CN(C(=O)c2cnccn2)CCO3)o1,-4
17,CO[C@H]1CCN(c2nnc(C)s2)C[C@@H]1Cc1ccccc1,11.8
18,CN1[C@H](CN2CCCC2)C[C@@H]2CN(Cc3ccoc3)CC[C@@H]21,-160
19,CN(C)CCOCc1nnc2n1CCN(Cc1ccco1)C2,7.55
20,O=C(NCc1cccnc1)N1CCc2ncnc(C3CC3)c2CC1,-144
21,O[C@H]1CCN(CC2CC2)[C@H]1Cc1ccncc1,0.165
22,CN(C)[C@@H]1COC[C@@H]2CN(Cc3ccc4c(c3)OCO4)C[C@@H]21,2.02
